Assay results as given in ChEMBL document CHEMBL1806371, “Selenocyanates and diselenides: a new class of potent antileishmanial agents” (Eur J Med Chem, 2011).
Activity calls are given as the source filed them. No cut-off for these calls is given here.

Legend:
[1] = system: Leishmania infantum; assay: Antileishmanial activity against Leishmania infantum MCAN/ES/89/IPZ229/1/89 promastigotes assessed as growth inhibition at 25 uM after 24 hrs; assay type: functional
Summary of the method: (§1)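 Log-phase L. infantum promastigotes (RPMI-1640, 10% FCS, 25 mM HEPES, pH 7.2, 26 °C) treated at 2×10^6 parasites/mL for 24 h. Screening used 25, 12.5 and 6.25 μM to give percent growth inhibition. Living cells measured by flow cytometry with propidium iodide exclusion. At least three independent experiments.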

[2] = system: Jurkat; assay: Cytotoxicity against human Jurkat cells assessed as live cells in neubauer chamber after 24 hrs by trypan blue assay; assay type: cell-based
[3] = Selectivity ratio, ratio of IC50 for human THP1 cells to IC50 for Leishmania infantum MCAN/ES/89/IPZ229/1/89 amastigotes; assay type: ADME, cell-based; conditions: THP-1 cells, read-out: Ratio IC50
Summary of the method: (§2)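 Selectivity index is IC50 against Jurkat or THP-1 cells divided by IC50 against L. infantum amastigotes. Host cells were treated in log phase at 4×10^5 cells/mL for 24 h at 37 °C, 5% CO2, at 0.08, 0.4, 2.0, 10.0 and 50.0 μM. Viability was measured by flow cytometry with propidium iodide exclusion.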

[4] = Selectivity ratio, ratio of IC50 for human Jurkat cells to IC50 for Leishmania infantum MCAN/ES/89/IPZ229/1/89 amastigotes; assay type: ADME, cell-based; conditions: read-out: Ratio IC50; summary of the method: as §2
[5] = system: Leishmania infantum; assay: Antileishmanial activity against Leishmania infantum MCAN/ES/89/IPZ229/1/89 amastigotes after 24 hrs by microscopy; assay type: functional, organism-based; conditions: MCAN/ES/89/IPZ229/1/89, 24 h
Summary of the method: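 Axenic L. infantum amastigotes (M199, 10% FCS, pH 5.4, 37 °C) treated in log phase at 1×10^6 parasites/mL for 24 h. Living cells counted by flow cytometry with propidium iodide exclusion, with microscopic observation by phase contrast or fluorescence. At least three independent experiments.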

[6] = system: Leishmania infantum; assay: Antileishmanial activity against Leishmania infantum MCAN/ES/89/IPZ229/1/89 promastigotes after 24 hrs […]; assay type: functional, organism-based; conditions: MCAN/ES/89/IPZ229/1/89, 24 h; summary of the method: as §1
[7] = system: THP-1; assay: Cytotoxicity against human THP1 cells assessed as live cells in neubauer chamber after 24 hrs by trypan blue assay; assay type: cell-based; conditions: THP-1, 24 h
[8] = system: Leishmania infantum; assay: Antileishmanial activity against Leishmania infantum MCAN/ES/89/IPZ229/1/89 promastigotes assessed as growth inhibition at 12.5 uM after 24 hrs; assay type: functional; summary of the method: as §1
[9] = system: Leishmania infantum; assay: Antileishmanial activity against Leishmania infantum MCAN/ES/89/IPZ229/1/89 promastigotes assessed as growth inhibition at 6.25 uM after 24 hrs; assay type: functional; summary of the method: as §1
[10] = system: Leishmania infantum; assay: Ratio of edelfosine IC50 to compound IC50 for Leishmania infantum MCAN/ES/89/IPZ229/1/89 amastigotes; assay type: functional
[11] = system: Leishmania infantum; assay: Ratio of miltefosine IC50 to compound IC50 for Leishmania infantum MCAN/ES/89/IPZ229/1/89 amastigotes; assay type: functional
[12] = Permeability across human Caco2 cells; assay type: ADME, cell-based; conditions: Caco-2, read-out: permeability
[13] = Human intestinal absorption in human; assay type: ADME, organism-based; conditions: read-out: HIA
Summary of the method: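 Values are computed, not measured. Human intestinal absorption (%) and Caco-2 permeability (nm/s) were predicted in silico with the PreADMET program.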

[14] = system: Leishmania infantum; assay: Antileishmanial activity against Leishmania infantum MCAN/ES/89/IPZ229/1/89 amastigotes expressing GFP infected in human THP1 cells assessed as parasite infected cells after 48 hrs by flow cytometry (reference value: 35%); assay type: functional, THP-1

N#C[Se]c1ccc(N)c(C(=O)O)c1
growth inhibition (GI) [1]: inactive

c1ccc2cc(C[Se][Se]Cc3ccc4ccccc4c3)ccc2c1
growth inhibition (GI) [1]: inactive

N#C[Se]CCc1ccc([N+](=O)[O-])cc1
IC50 [2]: 2.4 µM
selectivity ratio [3]: 5
selectivity ratio [4]: 1
IC50 [5]: 3.8 µM
IC50 [6]: 11.9 µM
IC50 [7]: 17.2 µM
GI [1]: 88.9%
GI [8]: 81.8%
GI [9]: 46.6%

N#C[Se]Cc1ccc(Br)cc1
IC50 [2]: 12.7 µM
selectivity ratio [3]: 4
selectivity ratio [4]: 2
IC50 [5]: 7.95 µM
IC50 [6]: 11.6 µM
IC50 [7]: 28.9 µM
GI [1]: 97.1%
GI [8]: 80.8%
GI [9]: 49.2%

Nc1ccc([Se][Se]c2ccc(N)c(C(=O)O)c2)cc1C(=O)O
growth inhibition (GI) [1]: inactive

N#Cc1ccccc1C[Se][Se]Cc1ccccc1C#N
GI [1]: 31.5%
GI [8]: 16.5%
GI [9]: 7.3%

CC(=O)Nc1ccc([Se]C#N)cc1C(=O)O
growth inhibition (GI) [1]: inactive

O=[N+]([O-])c1ccccc1C[Se][Se]Cc1ccccc1[N+](=O)[O-]
IC50 [2]: 2.62 µM
Ratio IC50 [10]: 2.8
Ratio IC50 [11]: 9.8
selectivity ratio [3]: 8
selectivity ratio [4]: 9
IC50 [5]: 0.29 µM
IC50 [6]: 12.5 µM
IC50 [7]: 2.42 µM
GI [1]: 77.2%
GI [8]: 58.9%
GI [9]: 50%

CSc1ccc(C[Se][Se]Cc2ccc(SC)cc2)cc1
GI [1]: 17.5%
growth inhibition (GI) [8]: inactive
growth inhibition (GI) [9]: inactive

O=[N+]([O-])c1ccc(CC[Se][Se]CCc2ccc([N+](=O)[O-])cc2)cc1
GI [1]: 28.4%
GI [8]: 3.2%
GI [9]: 1.2%

CCCCCCCCCCCCCCCCOP(=O)([O-])OCC[N+](C)(C)C [MILTEFOSINE]
IC50 [2]: 33.4 µM
Papp [12]: 2.17 ×10⁻⁶ cm/s
Fa [13]: 99%
selectivity ratio [3]: 7
selectivity ratio [4]: 17
IC50 [5]: 2.84 µM
IC50 [6]: 15 µM
IC50 [7]: 18.5 µM

c1ccc(C[Se][Se]Cc2ccccc2)cc1 [BISBENZYLDISELENIDE]
IC50 [2]: 26.1 µM
Papp [12]: 5.83 ×10⁻⁶ cm/s
Fa [13]: 100%
Activity [14]: 24%
selectivity ratio [3]: 51
selectivity ratio [4]: 41
IC50 [5]: 0.63 µM
IC50 [7]: 32.2 µM
GI [1]: 60.4%
GI [8]: 43.6%
GI [9]: 33.2%

CN(C)c1ccc([Se][Se]c2ccc(N(C)C)cc2)cc1
IC50 [2]: > 50 µM
Papp [12]: 5.61 ×10⁻⁶ cm/s
Fa [13]: 100%
Activity [14]: 23%
selectivity ratio [3]: 29
selectivity ratio [4]: > 65
IC50 [7]: > 25 µM
GI [1]: 77.6%
GI [8]: 67.7%
GI [9]: 51.5%

N#C[Se]c1ccc(N)cc1
IC50 [2]: 43.8 µM
selectivity ratio [3]: > 5
selectivity ratio [4]: 5
IC50 [5]: 9.29 µM
IC50 [6]: 11.2 µM
IC50 [7]: > 50 µM
GI [1]: 76.3%
GI [8]: 38.2%
GI [9]: 14.4%

N#C[Se]Cc1cccc([N+](=O)[O-])c1
IC50 [2]: 12.2 µM
selectivity ratio [3]: 16
selectivity ratio [4]: 21
IC50 [5]: 0.57 µM
IC50 [6]: 4.18 µM
IC50 [7]: 9.32 µM
GI [1]: 97%
GI [8]: 80.5%
GI [9]: 47.2%

CSc1ccc(C[Se]C#N)cc1
IC50 [2]: 5.07 µM
selectivity ratio [3]: 6
selectivity ratio [4]: 2
IC50 [5]: 3.02 µM
IC50 [6]: 11.6 µM
IC50 [7]: 17 µM
GI [1]: 97.2%
GI [8]: 92.9%
GI [9]: 77.3%

N#C[Se]Cc1ccc(C(F)(F)F)cc1
IC50 [2]: 7.31 µM
selectivity ratio [3]: 9
selectivity ratio [4]: 3
IC50 [5]: 2.14 µM
IC50 [6]: 11.3 µM
IC50 [7]: 19.8 µM
GI [1]: 98.8%
GI [8]: 97.2%
GI [9]: 79.4%

O=[N+]([O-])c1ccc(C[Se][Se]Cc2ccc([N+](=O)[O-])cc2)cc1
IC50 [2]: 26.8 µM
Papp [12]: 2.01 ×10⁻⁶ cm/s
Fa [13]: 98.3%
Activity [14]: 17%
Ratio IC50 [10]: 2.2
Ratio IC50 [11]: 7.5
selectivity ratio [3]: 77
selectivity ratio [4]: 71
IC50 [5]: 0.38 µM
IC50 [7]: 18.8 µM
GI [1]: 98.7%
GI [8]: 96.3%
GI [9]: 81.8%

N#C[Se]Cc1ccc([N+](=O)[O-])cc1
IC50 [2]: 6.86 µM
selectivity ratio [3]: 25
selectivity ratio [4]: 10
IC50 [5]: 0.68 µM
IC50 [6]: 4.3 µM
IC50 [7]: 16.8 µM
GI [1]: 98%
GI [8]: 95%
GI [9]: 82.3%

N#Cc1cccc(C[Se][Se]Cc2cccc(C#N)c2)c1
GI [1]: 44.3%
GI [8]: 35.4%
GI [9]: 22.6%

Brc1ccc(C[Se][Se]Cc2ccc(Br)cc2)cc1
GI [1]: 12.2%
GI [8]: 1.9%
growth inhibition (GI) [9]: inactive

Cc1ccc(C[Se]C#N)cc1
IC50 [2]: 14.4 µM
selectivity ratio [3]: 7
selectivity ratio [4]: 4
IC50 [5]: 3.33 µM
IC50 [6]: 11.8 µM
IC50 [7]: 24 µM
GI [1]: 98.6%
GI [8]: 82.8%
GI [9]: 52.8%

N#C[Se]Cc1cccc(C#N)c1
IC50 [2]: 8.71 µM
selectivity ratio [3]: 14
selectivity ratio [4]: 16
IC50 [5]: 0.53 µM
IC50 [6]: 6.06 µM
IC50 [7]: 7.6 µM
GI [1]: 93%
GI [8]: 71.2%
GI [9]: 42.2%

N#C[Se]Cc1ccccc1C#N
IC50 [2]: 17.1 µM
selectivity ratio [3]: 5
selectivity ratio [4]: 5
IC50 [5]: 3.16 µM
IC50 [6]: 7.75 µM
IC50 [7]: 17.1 µM
GI [1]: 90.2%
GI [8]: 62.4%
GI [9]: 31.4%

Cc1ccc(C[Se][Se]Cc2ccc(C)cc2)cc1
GI [1]: 2.5%
growth inhibition (GI) [8]: inactive
growth inhibition (GI) [9]: inactive

CC(=O)Nc1ccc([Se][Se]c2ccc(NC(C)=O)c(C(=O)O)c2)cc1C(=O)O
growth inhibition (GI) [1]: inactive

N#C[Se]Cc1ccccc1 [BENZYLSELENOCYANATE]
IC50 [2]: 10.7 µM
selectivity ratio [3]: 10
selectivity ratio [4]: 4
IC50 [5]: 2.58 µM
IC50 [6]: 7.95 µM
IC50 [7]: 25 µM
GI [1]: 99.4%
GI [8]: 64.1%
GI [9]: 46.5%

N#C[Se]Cc1ccc(C#N)cc1
IC50 [2]: 13.4 µM
selectivity ratio [3]: 15
selectivity ratio [4]: 24
IC50 [5]: 0.55 µM
IC50 [6]: 4.14 µM
IC50 [7]: 7.97 µM
GI [1]: 97%
GI [8]: 80.4%
GI [9]: 51.5%

O=[N+]([O-])c1cccc(C[Se][Se]Cc2cccc([N+](=O)[O-])c2)c1
GI [1]: 41.2%
GI [8]: 29.4%
GI [9]: 18.1%

FC(F)(F)c1ccc(C[Se][Se]Cc2ccc(C(F)(F)F)cc2)cc1
GI [1]: 12.2%
GI [8]: 6%
GI [9]: 11%

N#Cc1ccc(C[Se][Se]Cc2ccc(C#N)cc2)cc1
GI [1]: 32.8%
GI [8]: 21.9%
GI [9]: 10.9%

COc1ccc(C[Se][Se]Cc2ccc(OC)cc2)cc1
GI [1]: 31.7%
GI [8]: 9.9%
GI [9]: 0.5%

N#C[Se]Cc1ccc2ccccc2c1
IC50 [2]: 14 µM
selectivity ratio [3]: 5
selectivity ratio [4]: 4
IC50 [5]: 3.72 µM
IC50 [6]: 11.2 µM
IC50 [7]: 16.8 µM
GI [1]: 91.5%
GI [8]: 81.1%
GI [9]: 37.1%

N#C[Se]Cc1ccccc1[N+](=O)[O-]
IC50 [2]: 12.9 µM
Ratio IC50 [10]: 2.4
Ratio IC50 [11]: 8.3
selectivity ratio [3]: 21
selectivity ratio [4]: 38
IC50 [5]: 0.34 µM
IC50 [6]: 3.32 µM
IC50 [7]: 7.1 µM
GI [1]: 98.6%
GI [8]: 89.8%
GI [9]: 74%

CN(C)c1ccc([Se]C#N)cc1
IC50 [2]: 29.3 µM
selectivity ratio [3]: 16
selectivity ratio [4]: 10
IC50 [5]: 2.79 µM
IC50 [6]: 9.24 µM
IC50 [7]: 44.7 µM
GI [1]: 97.3%
GI [8]: 86.7%
GI [9]: 54.4%
